Test results: ChEMBL document CHEMBL4387703, “Lead optimization and biological evaluation of fragment-based cN-II inhibitors” (Eur J Med Chem, 2019)

Assays:
Settings in all cases: Homo sapiens
[1] = compound: O=C(Nc1ncnc2c1ncn2CP(=O)(O)O)c1cccc(-c2ccccc2)c1; test: Competitive inhibition of recombinant cN-II (unknown origin) using varying level of IMP as substrate assessed as substrate Kcat by HPLC method based Lineweaver-Burk plot analysis
Procedure, shortened: (§1)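 Enzyme, alone or with compound, was mixed with IMP (0.2 to 3 mM) under stirring at 37 °C in imidazole pH 6.5/NaCl/MgCl2 buffer. Samples were taken every 7 s and quenched with 10% perchloric acid. IMP and inosine were quantified by SAX HPLC in 10 mM ammonium phosphate pH 5.5. Data were fitted to competitive, non-competitive, uncompetitive or mixed inhibition equations.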

[2] = compound: O=C(Nc1ncnc2c1ncn2CP(=O)(O)O)c1cccc(-c2ccccc2)c1; test: Competitive inhibition of recombinant cN-II (unknown origin) using varying level of IMP as substrate assessed as substrate Km by HPLC method based Lineweaver-Burk plot analysis; procedure, shortened: as §1
[3] = compound: O=C(Nc1ncnc2c1ncn2CP(=O)(O)O)c1cccc(-c2ccccc2)c1; test: Noncompetitive inhibition of recombinant cN-II (unknown origin) assessed as substrate Kcat using varying level of IMP as substrate by HPLC method based Lineweaver-Burk plot analysis; procedure, shortened: as §1
[4] = compound: O=C(Nc1ncnc2c1ncn2CP(=O)(O)O)c1cccc(-c2ccccc2)c1; test: Noncompetitive inhibition of recombinant cN-II (unknown origin) assessed as substrate Km using varying level of IMP as substrate by HPLC method based Lineweaver-Burk plot analysis; procedure, shortened: as §1
[5] = compound: O=C(Nc1ncnc2c1ncn2CP(=O)(O)O)c1cccc(-c2ccccc2)c1; test: Uncompetitive inhibition of recombinant cN-II (unknown origin) assessed as substrate Kcat using varying level of IMP as substrate by HPLC method based Lineweaver-Burk plot analysis; procedure, shortened: as §1
[6] = compound: O=C(Nc1ncnc2c1ncn2CP(=O)(O)O)c1cccc(-c2ccccc2)c1; test: Uncompetitive inhibition of recombinant cN-II (unknown origin) assessed as substrate Km using varying level of IMP as substrate by HPLC method based Lineweaver-Burk plot analysis; procedure, shortened: as §1
[7] = compound: O=C(Nc1ncnc2c1ncn2CP(=O)(O)O)c1cccc(-c2ccccc2)c1; test: Mixed type inhibition of recombinant cN-II (unknown origin) assessed as substrate Kcat using varying level of IMP as substrate by HPLC method based Lineweaver-Burk plot analysis; procedure, shortened: as §1
[8] = compound: O=C(Nc1ncnc2c1ncn2CP(=O)(O)O)c1cccc(-c2ccccc2)c1; test: Mixed type inhibition of recombinant cN-II (unknown origin) assessed as substrate Km using varying level of IMP as substrate by HPLC method based Lineweaver-Burk plot analysis; procedure, shortened: as §1

B1: 5'-nucleotidase (Homo sapiens), P21589 (protein)
chain: MCPRAARAPATLLLALGAVLWPAAGAWELTILHTNDVHSRLEQTSEDSSKCVNASRCMGGVARLFTKVQQIRRAEPNVLLLDAGDQYQGTIWFTVYKGAEVAHFMNALRYDAMALGNHEFDNGVEGLIEPLLKEAKFPILSANIKAKGPLASQISGLYLPYKVLPVGDEVVGIVGYTSKETPFLSNPGTNLVFEDEITALQPEVDKLKTLNVNKIIALGHSGFEMDKLIAQKVRGVDVVVGGHSNTFLYTGNPPSKEVPAGKYPFIVTSDDGRKVPVVQAYAFGKYLGYLKIEFDERGNVISSHGNPILLNSSIPEDPSIKADINKWRIKLDNYSTQELGKTIVYLDGSSQSCRFRECNMGNLICDAMINNNLRHTDEMFWNHVSMCILNGGGIRSPIDERNNGTITWENLAAVLPFGGTFDLVQLKGSTLKKAFEHSVHRYGQSTGEFLQVGGIHVVYDLSRKPGDRVVKLDVLCTKCRVPSYDPLKMDEVYKVILPNFLANGGDGFQMIKDELLRHDSGDQDINVVSTYISKMKVIYPAVEGRIKFSTGSHCHGSFSLIFLSLWAVIFVLYQ
kcat [1]: 49.9 s⁻¹
Km [2]: 1070 µM
kcat [3]: 53.1 s⁻¹
Km [4]: 1260 µM
kcat [5]: 54.1 s⁻¹
Km [6]: 1360 µM
kcat [7]: 49.9 s⁻¹
Km [8]: 1070 µM
